Assay results reported in ChEMBL document CHEMBL3822427, “An evaluation of Minor Groove Binders as anti-lung cancer therapeutics” (Bioorg Med Chem Lett, 2016).
Calls of active or inactive are those of the source. The calls are words filed in the database; no cut-off is given here.

How the values were obtained:
[1] = Antiproliferative activity against mouse B16-F10-Luc-G5 cells assessed as cell growth inhibition measured after 24 hrs by luciferase gene assay; format: functional, cell-based
Procedure, shortened: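 Luciferase-expressing murine melanoma cells exposed to a concentration series, with gemcitabine as positive control. Growth read by bioluminescence. IC50 is the mean of three experiments, each with three replicates per concentration, reported ± SD.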

[2] = system: Hepatocyte; experiment: Cellular uptake in rat hepatocytes at 7.5 uM measured after 24 hrs by fluorescence analysis; format: ADME, cell-based
Procedure, shortened: (§1)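 Primary hepatocyte monolayers exposed to 7.5µM compound over 24 h, with DMSO control. Uptake checked by fluorescence microscopy using red, green and blue filter settings. Morphology assessed by phase contrast with a x20 wet lens, including images at 60 min.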

[3] = Potency index, ratio of gemcitabine IC50 to compound IC50 for mouse B16-F10-Luc-G5 cells; format: functional
[4] = (§2) Antiproliferative activity against mouse B16-F10-Luc-G5 cells assessed as cell growth inhibition at 15.36 ug/ml measured after 24 hrs by luciferase gene assay relative to DMSO control; format: functional; conditions: read-out: GI
[5] = system: Hepatocyte; experiment: Cytotoxicity against rat hepatocytes assessed as change in cell morphology at 7.5 uM measured up to 24 hrs by phase contrast microscopic analysis; format: cell-based; procedure, shortened: as §1
[6] = system: Hepatocyte; experiment: Cytotoxicity against rat hepatocytes assessed as reduction in cell viability at 7.5 uM measured up to 24 hrs; format: cell-based
[7] = species on record: Mus musculus; experiment: as §2; format: functional
[8] = Drug internalization in nucleus of mouse B16-F0-luc cells at 250 uM measured after 1 hr by DAPI staining based fluorescence microscopic analysis; format: ADME
Procedure, shortened: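 B16-F0-luc mouse melanoma cells exposed to the fluorescent S-MGB probe at two concentrations for 1 hr, with DMSO-only and Hoechst 33342 nuclear-stain controls. Examined live on an inverted fluorescence microscope (x20 objective) under brightfield and UV or DAPI filter sets. Nuclear localisation judged by overlaying fluorescence on brightfield images. Two experiments with separately prepared cells.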

[9] = Drug internalization in nucleus of mouse B16-F0-luc cells at 3 and 30 ug/ml measured after 1 hr by DAPI staining based fluorescence microscopic analysis; format: ADME

Cn1cc(NC(=O)c2cc(NC(=O)c3ccc(/C=C/c4ccc(C(F)(F)F)cc4)cc3)cn2C)cc1C(=O)NCCN1CCOCC1
IC50 [1]: 160 nM | Drug uptake [2]: Not Active | Ratio IC50 [3]: 70 | inhibition of growth at 15.36 µg/mL [4]: 77% | Activity [5]: Non-toxic | Activity [6]: Non-toxic

COc1ccc(/C=C/c2ccc(C(=O)Nc3cc(C(=O)N4CCN(C)CC4)n(C)c3)cn2)cc1
inhibition of growth at 15.36 µg/mL [4]: 59%

COc1cccc(C(=N)Nc2cc(C(=O)Nc3cc(C(=O)Nc4nc(C(=O)NCCCN(C)C)c(C(C)C)s4)n(C)c3)n(C)c2)c1
inhibition of growth at 15.36 µg/mL [4]: 34%

Cn1cc(NC(=O)c2ccc(/C=C/c3cnc4ccccc4c3)cc2)cc1C(=O)NCCN1CCOCC1
inhibition of growth at 15.36 µg/mL [4]: 72%

COc1cccc(/C=C/c2ccc(C(=O)Nc3cc(C(=O)Nc4cc(C(=O)NCCC(=N)N)n(C)c4)n(C)c3)cc2)c1
inhibition of growth at 15.36 µg/mL [4]: 67%

COc1cccc(C(=O)Nc2nc(C(=O)Nc3cc(C(=O)Nc4cc(C(=O)NCCCN(C)C)n(C)c4)n(C)c3)c(C(C)C)s2)c1
growth inhibition (GI) [7]: inactive

Cn1cc(NC(=O)c2cc(NC(=O)c3ccc(/C=C/c4cccc(F)c4)cc3)cn2C)cc1C(=O)NCCN1CCOCC1
inhibition of growth at 15.36 µg/mL [4]: 46%

Cn1cc(NC(=O)c2cc(NC(=O)c3ccc(/C=C/c4cccc(C(F)(F)F)c4)nc3)cn2C)cc1C(=O)NCCN1CCOCC1
growth inhibition (GI) [7]: inactive

CC(C)c1sc(N)nc1C(=O)Nc1cc(C(=O)NCCN2CCOCC2)n(C)c1
inhibition of growth at 15.36 µg/mL [4]: 2.2%

CC(C)n1cc(NC(=O)c2cc(NC(=O)c3cnc(Cl)c(Cl)c3)cn2C)cc1C(=O)Nc1cc(C(=O)NCCCN(C)C)n(C)c1
inhibition of growth at 15.36 µg/mL [4]: 16.1%

CC(C)CCc1sc(NC(=O)c2cc(NC(=O)c3ccc(/C=C/c4cc5ccccc5nc4Cl)cc3)cn2C)nc1C(=O)NCCN1CCOCC1
growth inhibition (GI) [7]: inactive

CCOc1ccc(-c2nc3cc(-c4nc5cc(N6CCN(C)CC6)ccc5[nH]4)ccc3[nH]2)cc1.Cl.Cl.Cl
Drug uptake [8]: Active

CCC(C)n1cc(NC(=O)c2ccc(/C=C/c3ccc(OC)cc3)nc2)cc1C(=O)Nc1cc(C(=O)NCCN2CCOCC2)n(C)c1 (stereo not drawn)
inhibition of growth at 15.36 µg/mL [4]: 84%

Nc1ccn([C@@H]2O[C@H](CO)[C@@H](O)C2(F)F)c(=O)n1 [GEMCITABINE]
IC50 [1]: 11000 nM

Cc1sc(NC(=O)c2ccc3c(c2)C(=O)c2ccccc2C3=O)cc1C(=O)Nc1cc(C(=O)Nc2cc(C(=O)NCCCN(C)C)n(C)c2)n(CCC(C)C)c1
inhibition of growth at 15.36 µg/mL [4]: 40%

CCC(C)n1cc(NC(=O)c2cc(NC(=O)c3ccc(/C=C/c4ccc(OC)cc4)nc3)cn2C)cc1C(=O)NCCN1CCOCC1 (stereo not drawn)
inhibition of growth at 15.36 µg/mL [4]: 84%

CC(C)n1cc(NC(=O)c2cc(NC(=O)c3ccc(/C=C/c4ccc(C(F)(F)F)cc4)cc3)cn2C)cc1C(=O)NCCN1CCOCC1
IC50 [1]: 2160 nM

CC(C)n1cc(NC(=O)c2cc(NC(=O)c3cnc4ccccc4n3)cn2C)cc1C(=O)Nc1cc(C(=O)NCCCN(C)C)n(C)c1
growth inhibition (GI) [7]: inactive

COc1cccc(/C=C/c2ccc(C(=O)Nc3cc(C(=O)Nc4cc(C(=O)NCCN5CCOCC5)n(C)c4)n(C)c3)cc2)c1
growth inhibition (GI) [7]: inactive

COc1cccc(/C=C/c2ccc(C(=O)Nc3cc(C(=O)Nc4cc(C(=O)NCCN5CCOCC5)n(C(C)C)c4)n(C)c3)cc2)c1
IC50 [1]: 1100 nM | inhibition of growth at 15.36 µg/mL [4]: 88%

CC(C)c1nc(N)sc1C(=O)Nc1cc(C(=O)Nc2cc(C(=O)NCCN3CCOCC3)n(C)c2)n(C)c1
inhibition of growth at 15.36 µg/mL [4]: 57%

COc1ccc(/C=C/c2ccc(C(=O)Nc3cc(C(=O)Nc4cc(C(=O)NCCN5CCOCC5)n(C)c4)n(C)c3)cn2)cc1
inhibition of growth at 15.36 µg/mL [4]: 44%

CC(=N)Nc1cc(C(=O)Nc2cc(C(=O)Nc3cc(C(=O)NCCCN(C)C)n(C)c3)n(C)c2)n(C)c1
growth inhibition (GI) [7]: inactive

COc1cccc(/C=C/c2ccc(C(=O)Nc3cc(C(=O)NCCN4CCOCC4)n(C)c3)cc2)c1
IC50 [1]: 810 nM | inhibition of growth at 15.36 µg/mL [4]: 55%

COc1cccc(/C=C/c2ccc(C(=O)Nc3cc(C(=O)N4CCN(C)CC4)n(C)c3)cc2)c1
inhibition of growth at 15.36 µg/mL [4]: 76%

CC(=O)Nc1cc(C(=O)Nc2cc(C(=O)Nc3cc(C(=O)Nc4cc(C(=O)NCCCN(C)C)n(C)c4)n(CCC(C)C)c3)n(C)c2)n(C)c1
growth inhibition (GI) [7]: inactive

Cn1cc(NC(=O)c2cc(NC(=O)c3ccc(/C=C/c4ccc5nonc5c4)cc3)cn2C)cc1C(=O)NCCN1CCOCC1
inhibition of growth at 15.36 µg/mL [4]: 30.9%

CN(C)c1ccc(/C=C/c2ccc(C(=O)Nc3cc(C(=O)Nc4cc(C(=O)NCCN5CCOCC5)n(C)c4)n(C)c3)cn2)cc1
Drug uptake [9]: Dose-dependent effect

CC(=N)Nc1cc(C(=O)Nc2cc(C(=O)Nc3nc(C(=O)NCCCN(C)C)c(CCC(C)C)s3)n(C)c2)n(C)c1
growth inhibition (GI) [7]: inactive

COc1ccc(/C=C/c2ccc(C(=O)Nc3cc(C(=O)Nc4cc(C(=O)NCCN5CCOCC5)n(C(C)C)c4)n(C)c3)cn2)cc1
IC50 [1]: 810 nM | inhibition of growth at 15.36 µg/mL [4]: 83%

COc1ccc(/C=C(/C(=O)Nc2cc(C(=O)Nc3cc(C(=O)NCCCN(C)C)n(C)c3)n(C)c2)c2ccc(OC)cc2)cc1
growth inhibition (GI) [7]: inactive

CC(=O)Nc1cc(C(=O)Nc2cc(C(=O)Nc3cc(C(=O)NCCCN(C)C)n(C)c3)n(C)c2)c(C)s1
growth inhibition (GI) [7]: inactive

Cn1cc(NC(=O)c2cc(NC(=O)c3ccc(/C=C/c4ccc(F)cc4)cc3)cn2C)cc1C(=O)NCCN1CCOCC1
growth inhibition (GI) [7]: inactive

COc1ccc(/C=C/c2ccc(C(=O)Nc3cc(C(=O)Nc4cc(C(=O)NCCN5CCOCC5)n(C)c4)n(C(C)C)c3)cn2)cc1
inhibition of growth at 15.36 µg/mL [4]: 85%

Cn1cc(NC(=O)c2cc(NC(=O)c3ccc(/C=C/c4ccc5nsnc5c4)cc3)cn2C)cc1C(=O)NCCN1CCOCC1
inhibition of growth at 15.36 µg/mL [4]: 37%

CSc1ccc(/C=C/c2ccc3cc(C(=O)Nc4cc(C(=O)Nc5cc(C(=O)NCCN6CCOCC6)n(C)c5)n(C)c4)ccc3n2)cc1
inhibition of growth at 15.36 µg/mL [4]: 19%

COc1cccc(C(=N)Nc2cc(C(=O)Nc3cc(C(=O)Nc4cc(C(=O)NCCCN5CCOCC5)n(C)c4)n(C)c3)n(C)c2)c1
growth inhibition (GI) [7]: inactive

COc1cccc(C(=N)Nc2cc(C(=O)Nc3cc(C(=O)Nc4nc(C(=O)NCCCN(C)C)c(CCC(C)C)s4)n(C)c3)n(C)c2)c1
inhibition of growth at 15.36 µg/mL [4]: 34%

COc1cccc(C(=N)Nc2ccc(C(=O)Nc3cc(C(=O)Nc4cc(C(=O)NCCN5CCOCC5)n(C)c4)n(C)c3)cc2)c1
inhibition of growth at 15.36 µg/mL [4]: 77%

Cn1cc(NC(=O)c2cc(NC(=O)c3cc(NC(=O)c4ccc(Cl)cc4Cl)cn3C)cn2C)cc1C(=O)NCCCN1CCOCC1
growth inhibition (GI) [7]: inactive
